From PubChem
The list is not random: actives were taken first. Their share in the collection is about 3.7%.
TAAR1 antag: human TAAR1 antagonists, primary screen, Fluo-8 calcium fluorescence, CHO RD-HGA16 cells. Trace amine-associated receptor 1 (Homo sapiens), Q96RJ0. antagonist. inhibition, % at 3 µM. 360,000 tested, 1.5% active. AID 624466, 2012;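 active = inhibition above a per-plate cutoff, the mean inhibition of test compounds on that plate plus 3 SD, cut at about 49% in these data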
Target sequence (Q96RJ0 whole entry, looked up): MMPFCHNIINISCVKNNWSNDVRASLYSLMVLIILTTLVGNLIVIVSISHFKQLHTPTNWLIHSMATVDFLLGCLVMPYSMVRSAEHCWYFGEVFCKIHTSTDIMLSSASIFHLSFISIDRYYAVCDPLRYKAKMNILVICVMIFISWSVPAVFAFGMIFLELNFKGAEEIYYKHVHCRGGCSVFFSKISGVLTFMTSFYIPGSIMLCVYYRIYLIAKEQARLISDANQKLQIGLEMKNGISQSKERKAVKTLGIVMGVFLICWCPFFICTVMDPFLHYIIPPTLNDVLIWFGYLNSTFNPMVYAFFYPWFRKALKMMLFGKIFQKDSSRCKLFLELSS
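System: RD-HGA16 CHO cells with stable hTAAR1 and Gα16 | Probe or stimulus: EC80 β-phenethylamine stimulus | Dosing: 3 µM, single point | Times: Dye loading 75 min at 37 °C, then 30 min room temperature | Measured by: Fluo-8 calcium-sensitive fluorescence | Read-out basis: % inhibition of agonist calcium response | Replicates: n of 1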
TAAR1 agonist: human TAAR1 agonists, primary screen, Fluo-8 calcium fluorescence, CHO RD-HGA16 cells. vehicle wells 0%, saturating PEA agonist 100%. activation, % at 3 µM. 360,000 tested, 0.99% active. AID 624467, 2012;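 active = activation above the mean activation of all test compounds in the run plus 3 SD, cut at about 38% in these data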
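Test system: RD-HGA16 (CHO) cells co-expressing Gα16 and hTAAR1 / Benchmarks: DMSO vehicle as 0%, PEA at EC100 as 100% / Repeats: no replicates (n 1) / Measure: % activation from peak over basal fluorescence ratio, DMSO-to-PEA scaled / Timing: 17-24 h plating, Fluo-8 75 min 37 °C, 30 min RT / Technique: kinetic Fluo-8 calcium fluorescence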
NS3 helicase inh: inhibitors of HCV NS3 helicase, primary screen, biochemical, Cy5 molecular beacon fluorescence | NS3 helicase DNA unwinding | Hepatitis C virus NS3 helicase | inhibition, % at 10.9 µM | 290,000 tested, 0.56% active;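 active = inhibition above the mean of all tested compounds plus 3 SD, set per campaign, cut at about 35% in these data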
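System: NS3 helicase fragment of HCV / Schedule: 1 h at 25 °C / Control set: DMSO alone as 0% and 110 µM thioflavine S as 100% / Reagent: Cy5/quencher beacon DNA duplex and ATP to start / Technique: Cy5 fluorescence / Replication: singlicate / Evaluation: % inhibition of end-to-start signal ratio versus controls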
HCV core dimer: inhibitors of HCV core protein dimerization, primary screen, biochemical, TR-FRET, high-throughput; TR-FRET GST/Flag-core106 dimerization, 1536-well; inhibition, % at 5 µM; 300,000 tested, 0.33% active;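 active = inhibition above the mean of all tested compounds plus 3 SD, set per screening campaign, cut at about 45% in these data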
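Material: GST/Flag-tagged HCV core106 proteins. Incubation: 4 h, 22.5 °C incubation. Read-out basis: inhibition (%) from 671 over 617 nm ratio. Measured by: TR-FRET, excitation 340 nm, emission 617 and 671 nm.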
rCAG binder: binders of r(CAG) RNA repeats, primary screen, biochemical, fluorescence; r(CAG) RNA repeat, TO-PRO-1 dye displacement fluorescence; inhibition, % at 3 µM; 370,000 tested, 1.3% active;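 active = inhibition above the plate cutoff, the mean of all test compounds on that plate plus 3 SD, cut at about 35% in these data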;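 note: higher means more dye released from RNA so lower well fluorescence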
rCAG binder conf: small molecules binding CAG repeat RNA – biochemical, fluorescence, confirmation; shares compounds with rCAG binder; r(CAG) RNA repeat, TO-PRO-1 dye displacement fluorescence; inhibition, % at 3 µM; 4,300 tested, 70% active;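 active = inhibition above a per-plate cutoff, the mean inhibition of sample wells plus 3 SD, cut at about 35% in these data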;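 note: loss of TO-PRO-1 fluorescence as compound displaces dye from 1x1 AA loop RNA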
DNA CAG counter: displacement of TO-PRO-1 from CAG DNA duplex, counter-screen for rCAG RNA repeat binder project, biochemical, fluorescence, TO-PRO-1 dye, d(CAG) DNA oligo; 4,300 tested, 94% active; AID 652068, 2013; inhibition, % at 3 µM; shares compounds with rCAG binder; d(CAG) DNA oligo TO-PRO-1 dye displacement;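 active = inhibition above its plate's cutoff, the mean test-well inhibition plus 3 SD, cut at about 4.8% in these data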;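 note: hits displace the dye from DNA and so lower well fluorescence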
Of the large screens only hits and unclear results are named; the others gave an inactive call (follow-up assays come after a bar, where shown).

O=C(CNS(=O)(=O)c1cc2ccccc2s1)N1CCN(c2ccccn2)CC1	none (no result: TAAR1 antag, TAAR1 agonist, NS3 helicase inh, HCV core dimer)
O=C1CC(N2CCCN(Cc3ccccc3)CC2)=NC(=O)N1c1ccc(Br)cc1	none (no result: TAAR1 antag, TAAR1 agonist, NS3 helicase inh, HCV core dimer)
O=C(Nn1c(O)c(C=C2N=c3ccccc3=N2)sc1=S)c1ccccc1	TAAR1 agonist 37.9, rCAG binder 50.6 | rCAG binder conf inactive | DNA CAG counter 9.6
O=S(=O)(N/N=C/c1ccc(Cl)cc1)c1ccc(Cc2ncc(C(F)(F)F)cc2Cl)s1	rCAG binder 45 | rCAG binder conf 65 | DNA CAG counter 26
COc1ccc(C(CCOC(=O)Oc2ccccc2)c2cc(OC)c(OC)c(OC)c2)cc1 (stereo not drawn)	none (no result: TAAR1 antag, TAAR1 agonist, NS3 helicase inh, HCV core dimer)
COc1ccc(N(CC(=O)Nc2cc(OC)c(OC)cc2C(=O)O)S(=O)(=O)c2c(C)noc2C)cc1	rCAG binder 41 | rCAG binder conf inactive | DNA CAG counter inactive
CN(C)C1=NC(=O)/C(=C/c2ccc(-c3ccc(S(N)(=O)=O)cc3)o2)S1	none (no result: TAAR1 antag, TAAR1 agonist, rCAG binder)
O=C(CN1C(=O)/C(=C2\SC(=S)N(CCS(=O)(=O)O)C2=O)c2ccccc21)Nc1cccc(Br)c1	rCAG binder 88 | rCAG binder conf 89 | DNA CAG counter 65
CCOC(=O)C1=C(CSc2nc3c(cc2C#N)CCC3)OC(N)=C(C#N)C1c1ccccc1 (stereo not drawn)	none
CCCCCn1nnnc1C1(C)CCSCC(=O)N1Cc1ccco1 (stereo not drawn)	none (no result: TAAR1 antag, TAAR1 agonist, NS3 helicase inh, HCV core dimer)
O=C(Nn1c(O)c(C=C2N=c3ccccc3=N2)sc1=S)c1cccc(Cl)c1	TAAR1 antag 52.2, rCAG binder 72.8 | rCAG binder conf 43.1 | DNA CAG counter 14.8
O=[N+]([O-])c1ccc(Cl)c(S(=O)(=O)Nc2cccc(-c3ccc(N4CCOCC4)nn3)c2)c1	rCAG binder 38 (no result: NS3 helicase inh) | rCAG binder conf inactive | DNA CAG counter 9.9
O=C(COC(=O)c1cc(S(=O)(=O)N2CCc3ccccc3C2)ccc1Cl)NCc1ccco1	none
O=C(c1cccc(S(=O)(=O)Nc2ccccc2Cl)c1)N1CCN(c2ccccc2O)CC1	rCAG binder 41 (no result: NS3 helicase inh, HCV core dimer) | rCAG binder conf inactive | DNA CAG counter 9.3
Cc1ccc(S(=O)(=O)Oc2ccc(/C=N/N=C3/NC(=O)C(CC(=O)O)S3)cc2)cc1 (stereo not drawn)	none (no result: NS3 helicase inh, HCV core dimer)
COC(=O)c1cc2c(c3c4ccccc4n(S(=O)(=O)c4cccc(C)c4)c13)C(=O)N(Cc1ccc(N(C)C)cc1)C2	none (no result: NS3 helicase inh, HCV core dimer)
Cc1ccc(S(=O)(=O)N(C)c2ccc(OCC(=O)Nc3cc(C(=O)O)ccc3Cl)cc2)cc1	rCAG binder 61.4 (no result: NS3 helicase inh, HCV core dimer) | rCAG binder conf 56.6 | DNA CAG counter 20.4
COC(=O)[C@]12C[C@H](CC(=O)NCc3cccs3)C(=O)N(Cc3cccc4ccccc34)C1=C[C@H](COCc1ccccc1)O[C@@H]2C	none (no result: TAAR1 antag, TAAR1 agonist, NS3 helicase inh, HCV core dimer)
CN(CCc1ccccn1)C(=O)[C@@H](Cc1ccccc1)NC(=O)[C@H]1O[C@@H](n2ccc(=O)[nH]c2=O)[C@H](O)[C@@H]1O	none (no result: NS3 helicase inh, HCV core dimer)
O=C(NNC(=S)Nc1cccc(C(F)(F)F)c1)c1cccc(Cl)c1	rCAG binder 46.9 | rCAG binder conf 47.9 | DNA CAG counter 14.1
C=CCOc1cccc(C2C(C(=O)c3ccco3)=C(O)C(=O)N2Cc2ccncc2)c1 (stereo not drawn)	none
O=C(Cc1ccc(Cl)cc1)Nc1cccc(S(=O)(=O)Nc2ccccc2F)c1	none
CN1CCN(C(=O)c2cc3c(c(-c4cccc(C#CC(C)(C)O)c4)n2)[C@H](CCO)N(S(=O)C(C)(C)C)C3)CC1 (stereo partly drawn)	none (no result: NS3 helicase inh, HCV core dimer)
CC(C)(C)OC(=O)N1CCCC(C(=O)Nc2cccc(C(=O)NC3CC3)c2)C1 (stereo not drawn)	none (no result: NS3 helicase inh, HCV core dimer)
O=C(O)CSc1cc(C(=O)c2ccccc2O)cn2c(=O)c3c(-c4ccccc4)csc3nc12	HCV core dimer 55, rCAG binder 53 | rCAG binder conf 90 | DNA CAG counter 74
Cc1cc(NS(=O)(=O)c2ccc(NC(=O)CSc3nc4sc(C)c(C)c4c(=O)n3Cc3ccco3)cc2)nc(C)n1	rCAG binder 67.8 (no result: TAAR1 antag, TAAR1 agonist, NS3 helicase inh, HCV core dimer) | rCAG binder conf 63.2 | DNA CAG counter 26.7
COc1ccc(C2=NN(C(=O)COC(=O)c3ccc(NC(=O)CC#N)cc3)C(c3ccco3)C2)cc1 (stereo not drawn)	rCAG binder 35 (no result: NS3 helicase inh, HCV core dimer) | rCAG binder conf inactive | DNA CAG counter 18
O=c1cc(-c2ccccc2)nc2c(-c3ccccc3)c(C(F)(F)F)[nH]n12	rCAG binder 91.8 | rCAG binder conf 76.8 | DNA CAG counter 41.6
O=C(CC(c1ccccc1)(c1ccccc1)c1ccccc1)N[C@@H](Cc1ccccc1)C(=O)O	none
Cn1c2c(c(=O)[nH]c1=O)C(c1ccc(O)cc1)C1=C(N2)c2ccccc2C1=O (stereo not drawn)	none
Cc1ccccc1CN1CCCCC(NC(=O)c2ccc(COc3ccccc3)cc2)C1=O (stereo not drawn)	none (no result: TAAR1 antag, TAAR1 agonist, NS3 helicase inh, HCV core dimer)
CCc1nnc(NS(=O)(=O)c2ccc(NC(=S)NC(=O)/C=C/c3ccc([N+](=O)[O-])cc3)cc2)s1	rCAG binder 37 | rCAG binder conf inactive | DNA CAG counter 7.7
O=C(c1cc(C2CC2)on1)N(C1CCCCC1)C1CCCCC1	none (no result: TAAR1 antag, TAAR1 agonist, NS3 helicase inh, HCV core dimer)
CCCc1nc2scc(-c3ccccc3)c2c(=O)n1N	none
CC(C)(C)c1ccc(OCCCN2CCC(C(O)(c3ccccc3)c3ccccc3)CC2)cc1	none (no result: TAAR1 antag, TAAR1 agonist, NS3 helicase inh, HCV core dimer)
Cc1ccc(C(=O)C2CCN(CC(=O)N(C)C3CCCCC3)CC2)cc1	none (no result: TAAR1 antag, TAAR1 agonist, NS3 helicase inh, HCV core dimer)
Cc1ccc(C)c(NC(=O)c2ccccc2NS(=O)(=O)c2cc([N+](=O)[O-])ccc2C)c1	rCAG binder 40 | rCAG binder conf 77 | DNA CAG counter 43
O=C(Nc1nc2c(F)cccc2s1)C1CC1	none
FC(F)(F)c1cccc(NC(=S)NNC(=S)NCc2ccccc2)c1	rCAG binder 78.5 | rCAG binder conf 63.3 | DNA CAG counter 32.8
CCc1nnc(NS(=O)(=O)c2ccc(NC(=S)NC(=O)/C=C/c3ccc(F)cc3)cc2)s1	rCAG binder 85 | rCAG binder conf 86 | DNA CAG counter 59
Cc1[nH]n(C(N)=S)c(=O)c1C(c1ccccc1)C(C#N)C#N (stereo not drawn)	none
O=C(O)CCN1C(=O)/C(=C2\C(=O)N(Cc3ccc(F)cc3)c3ccccc32)SC1=S	none
CCc1nc2ccc(C(=O)NCCc3ccc(OC)c(OC)c3)cc2nc1CC	none
O=C(COc1cccc2ccccc12)Nc1ccc(Cl)cc1C(=O)O	rCAG binder 68 | rCAG binder conf 66 | DNA CAG counter 19
